# Screening data: PubChem, several laboratories
# Efa HMGR inh: inhibitors of E. faecalis class II HMGR, primary screen, biochemical, Enterococcus faecalis; 190,000 tested, 0.41% active; purified E. faecalis HMGR, NADPH absorbance 340 nm kinetic; inhibition, % at 10 µM; HMG-CoA reductase (Enterococcus faecalis, mvaE);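 active = inhibition above a set limit, the median over all tested compounds plus 3 SD, cut at about 9.5% in these data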;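 also: enzyme runs in reverse so mevalonate oxidation gives rising NADPH absorbance; 0% = complete reaction with DMSO and 100% = background rate lacking mevalonate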
# Rad51 HR inh: human RAD51 strand exchange inhibitors, primary screen, biochemical, fluorescence | DNA repair protein RAD51 homolog 1 (Homo sapiens), Q06609 | hRad51 DNA strand exchange, fluorescence dequenching | inhibition, % at 10 µM | 200,000 tested, 0.085% active | AID 1385, 2008;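 active = inhibition above 40% at the single screening dose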;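 also: 0% = DMSO control wells and 100% = blanks with heterologous ssDNA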
# Target sequence (Q06609 whole entry, looked up): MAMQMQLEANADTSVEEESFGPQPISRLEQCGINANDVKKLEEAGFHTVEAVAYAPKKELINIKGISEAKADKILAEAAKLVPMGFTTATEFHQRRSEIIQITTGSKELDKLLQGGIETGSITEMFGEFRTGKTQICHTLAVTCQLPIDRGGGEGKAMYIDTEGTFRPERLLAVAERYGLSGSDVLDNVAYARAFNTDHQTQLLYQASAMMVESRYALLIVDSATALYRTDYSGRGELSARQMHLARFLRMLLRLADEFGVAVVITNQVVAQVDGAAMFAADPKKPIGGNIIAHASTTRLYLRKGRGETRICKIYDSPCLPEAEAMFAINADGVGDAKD
#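 System: human Rad51 nucleoprotein filaments preassembled on unlabelled ssDNA. Reagent: labelled 47-mer dsDNA for strand exchange. Schedule: 30-min compound preincubation and 15-min exchange, both room temperature. Measured by: FRET fluorescence dequenching, excitation 485 nm, emission 520 nm. Read-out: Fluorescence-based percent inhibition, control- and blank-normalised. Benchmarks: plate controls and plate blanks.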
# L929 necroptosis: inhibitors of zVAD-triggered necroptosis, primary screen, L929 cells | 220,000 tested, 0.38% active | viability rescue, % at 10 µM | AID 1377, 2008 | L929 zVAD necroptosis rescue, ATP luminescence, 24 h; with zVAD 60 µM;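 active = activation, scaled between plate controls, above about 75%, limit read from the data; inactive = activation under that limit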;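 also: 0% = zVAD with DMSO and 100% = DMSO alone without zVAD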
# PERK inh: block of dimerizer-induced PERK translation repression, primary screen, PERK inhibitor project, CHO PERK-DD cells, SEAP luminescence, HTS | Eukaryotic translation initiation factor 2-alpha kinase 3 (Homo sapiens), Q9NZJ5 | CHO PERK-DD fusion, SEAP luminescence translation reporter | inhibition, % at 5.6 µM | 220,000 tested, 0.17% active | AID 1416, 2008;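 active = inhibition above the mean inhibition of all tested compounds plus 3 SD, set separately per screening campaign, cut at about 2.9% in these data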;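 also: PERK kinase domain activated by AP20187 dimerizer at 100 nM; 0% = DMSO with dimerizer and 100% = rapamycin at 8.4 µM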
# TNF necrop inh: inhibitors of TNF-alpha triggered necroptosis, primary screen, cell-based, Jurkat FADD-/-, single concentration; Jurkat FADD-/- TNF necroptosis rescue, ATP luminescence, 24 h; 0 = TNF only, 100 = no-TNF cells; activation (protection from cell death), % at 10 µM; 220,000 tested, 0.068% active;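 active = activation, meaning protection from cell death, of at least 50% relative to plate controls; inactive = activation below 50%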;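 also: necroptosis triggered by 40 ng/mL TNF-alpha added together with compound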
# * hit, by the source's call; x = no result given. A selection: hits, their analogues and other compounds. The true share with any hit is near 1%.
SMILES,Efa HMGR inh,Rad51 HR inh,L929 necroptosis,PERK inh,TNF necrop inh
C[n+]1cccc2c(Br)ccc([O-])c21,x,23,0,3,1
Cc1cc(-c2ccccc2)nc(N(C)N)c1S(C)(=O)=O,11*,6,3,0,1
CC(=O)N(C)c1ccc(NC(=S)Nc2ccccc2)cc1,-4,4,0,-1,-1
COCCn1c(C)cc(C(=O)COc2ccc(C)nc2[N+](=O)[O-])c1C,13*,x,0,0,0
Cc1csc2c(=O)sc(NC(=O)c3ccc(F)cc3)nc12,x,4,0,5.2*,1
COc1cc(C(=O)O)c2c(c1C)OC(=O)c1c(C)cc(O)c(C=O)c1O2,x,61*,x,x,x
CC(=O)NC(NC(=S)Nc1cccc(Br)c1)C(Cl)(Cl)Cl (centres undefined),x,11,1,-1,-2
Cc1cc(C)cc(Nc2c(F)c(F)c(F)c(F)c2C(=O)O)c1,9.6*,-1,4,1,1
NS(=O)(=O)c1ccc(CCNC(=O)COC(=O)C2CCCN2C(=O)c2cccs2)cc1 (centres undefined),-2,0,0,3.3*,-3
O=S(=O)([N-]c1nc2ccccc2nc1-n1cc[n+](Cc2ccccc2)c1)c1ccc(Br)cc1,x,13,1,0,5
CCOC(=O)N1CCN(c2c(-c3ccc(C)cc3)c(=O)c2=O)CC1,6,80*,-1,0,1
CCOC(=O)Cn1c(=O)c2c(nc(N3CCCCC3)n2Cc2ccccc2)n(C)c1=O,-2,44*,0,-1,-4
COC(=O)C1=C[C@@H](C(=O)OC)[C@@H]2C3=C(C(=O)[C@]2(C)NC(=O)c2ccccc2)[C@H](C)n2c(=O)n(-c4ccccc4)c(=O)n2[C@@H]3C1,x,9,x,x,x
O=[N+]([O-])c1c(NCCO)cc(N2CCCCC2)c2nonc12,-3,1,2,0,-1
O=C(/C=C/c1ccc(Cl)c([N+](=O)[O-])c1)Nc1ccc(N2CCCC2)cc1,-4,55*,1,0,1
CCOc1ccc(CNc2ccc(S(N)(=O)=O)cc2)cc1,-5,-8,2,3.3*,0
COc1ccc(/C=N/NC(=O)Cc2n[nH]c(=O)[nH]c2=O)cc1,x,2,1,3.0*,2
O=C(NN1C(=O)c2ccc(-c3ccc4c(c3)C(=O)N(NC(=O)c3cccnc3)C4=O)cc2C1=O)c1cccnc1,-1,1,0,0,0
COCCN1CCC(CNCc2c(C(=O)N3CCCCC3)nc3c(C)cccn23)C1 (centres undefined),x,x,0,0,0
CCc1ccc2nc3n[nH]c(N)c3cc2c1,-5,3,0,2,-16
Cc1cccc(OCCCN2C(=O)C(=O)c3cc(C)ccc32)c1,-4,8,1,0,-4
C(=N\Nc1nc(N2CCCC2)nc(N2CCCC2)n1)/c1ccncc1,-3,14,1,0,0
CCCc1[nH]nc2c1C(CCC)C(C#N)=C(N)O2 (centres undefined),11*,4,0,1,-3
Cc1cccnc1NC(=O)Cn1nc([N+](=O)[O-])cc1C,14*,11,20,0,0
C=CCNC(=S)Nc1ccc(F)cc1F,-3,x,1,1,0
SMILES,Efa HMGR inh,Rad51 HR inh,L929 necroptosis,PERK inh,TNF necrop inh
C(=N\Nc1nc(Nc2ccccc2)nc(N2CCCCC2)n1)/c1ccco1,2,-2,-1,0,1
O=C(O)c1cccc(Oc2ccc([N+](=O)[O-])cc2)c1,-7,2,-1,-1,0
Cc1ccccc1/C=N\NC(=O)c1ccccc1-n1cccc1,-7,-16,2,0,1
C/C(=N\OC(=O)c1ccc(F)cc1)c1nccs1,-4,-6,0,3.2*,-3
O=C(Cn1nnc(-c2ccc(Cl)cc2)n1)NCCC1=CCCCC1,1,-2,1,1,-2
O=C(NC(=S)NCC1CCCO1)c1ccccc1[N+](=O)[O-] (centres undefined),-1,-1,4,1,-1
Cc1ccc(S(=O)(=O)Nc2cccc(/C=C/C(=O)O)c2)cc1,11*,4,0,1,-1
